Data from ChEMBL document CHEMBL1955816, “Nitric oxide release is not required to decrease the ulcerogenic profile of nonsteroidal anti-inflammatory drugs” (J Med Chem, 2012).
pIC50: −log10 of the molar value.

What was measured:
Rattus norvegicus [1] = test: Antiinflammatory activity in po dosed rat assessed as inhibition of carrageenan-induced paw edema after 3 hrs; format: functional; conditions: read-out: ID50 (the source's name)
Outline: (§1)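 Rats were given an oral gavage suspension in 1% methylcellulose, at doses equimolar to the parent NSAID: 0.71, 0.32 or 0.01 mmol/kg. Controls received an equal volume of vehicle. Carrageenan-induced paw edema was read 3 h after dosing. Activity is the % decrease in the inflammatory response versus the vehicle group.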

Rattus norvegicus [2] = test: Antiinflammatory activity in rat assessed as inhibition of carrageenan-induced paw edema at 0.32 mmol/kg, po after 3 hrs relative to control; format: functional; set-up: scale not given: the % may be the effect or the level left; outline: as §1
[3] = Lipophilicity, log P of the compound; format: physicochemical; conditions: octanol/water
Outline: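 Log P is a theoretical n-octanol/water distribution coefficient, calculated rather than measured.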

[4] = target: T1, Prostaglandin G/H synthase 1 (Ovis aries, UniProt P05979); test: Inhibition of ovine COX1
T1 sequence (P05979 whole entry): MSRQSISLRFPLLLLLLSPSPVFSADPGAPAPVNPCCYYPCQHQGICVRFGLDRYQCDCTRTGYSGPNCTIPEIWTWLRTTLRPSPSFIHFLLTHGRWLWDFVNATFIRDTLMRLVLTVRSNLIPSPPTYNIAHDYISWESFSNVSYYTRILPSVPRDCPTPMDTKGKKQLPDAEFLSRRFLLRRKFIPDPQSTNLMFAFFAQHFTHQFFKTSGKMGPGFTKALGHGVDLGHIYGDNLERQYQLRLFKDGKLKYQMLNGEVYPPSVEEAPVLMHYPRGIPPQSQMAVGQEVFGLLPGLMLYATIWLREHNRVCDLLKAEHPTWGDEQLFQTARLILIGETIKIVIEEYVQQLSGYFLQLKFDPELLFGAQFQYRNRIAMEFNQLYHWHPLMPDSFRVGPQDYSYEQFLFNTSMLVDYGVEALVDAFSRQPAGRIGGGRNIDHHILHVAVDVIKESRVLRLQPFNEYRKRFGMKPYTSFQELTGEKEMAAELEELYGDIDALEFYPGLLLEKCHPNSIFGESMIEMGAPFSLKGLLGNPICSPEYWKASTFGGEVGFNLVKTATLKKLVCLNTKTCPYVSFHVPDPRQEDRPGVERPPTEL
Outline: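 Ovine COX-1 was tested in a cyclooxygenase inhibitor screening kit, following the manufacturer's procedure. Deviation from the mean was <10%.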

Rattus norvegicus [5] = test: Antiinflammatory activity in rat assessed as inhibition of carrageenan-induced paw edema at 0.71 mmol/kg, po after 3 hrs relative to control; format: functional; set-up: scale not given: the % may be the effect or the level left; outline: as §1
Rattus norvegicus [6] = test: Ulcerogenic effect in rat assessed as gastric ulcer overall length at 1.4 mmol/kg, po administered for 6 hrs; format: toxicity, organism-based, Stomach; conditions: in vivo
Outline: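 Rats fasted 24 h with water allowed, then given a suspension in 1.2 mL 1% methylcellulose by gavage. Controls received vehicle. At 6 h, CO2 euthanasia. Stomachs were opened along the greater curvature, rinsed and put on ice. Ulcers were counted and measured under a magnifier (≤1 mm = 1, 1–2 mm = 2, >2 mm = length). Ulcer index = summed length per stomach averaged over n = 4, ±SEM.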

Rattus norvegicus [7] = test: Antiinflammatory activity in rat assessed as inhibition of carrageenan-induced paw edema at 0.01 mmol/kg, po after 3 hrs relative to control; format: functional; set-up: scale not given: the % may be the effect or the level left; outline: as §1
Rattus norvegicus [8] = test: Ulcerogenic effect in rat assessed as gastric ulcer overall length at 0.08 mmol/kg, po administered for 6 hrs; format: toxicity, organism-based, Stomach; conditions: in vivo
Outline: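 Rats were fasted 24 h with water allowed, then dosed orally at 0.08 mmol/kg as a suspension in 1% methylcellulose. Controls received vehicle. After 6 h, animals were killed by CO2 and stomachs opened along the greater curvature, rinsed and kept on ice. Each ulcer was measured along its greatest length under a magnifier. Ulcer index is the total ulcer length per stomach averaged over n = 4, ±SEM.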

## CC(C)Cc1ccc(C(C)C(=O)O)cc1 (stereo not given) [IBUPROFEN]
Rattus norvegicus [1]
  ED50: 300 µmol/kg
Rattus norvegicus [2]
  Activity: 50%
[3]
  logP: 3.7

## CC(=O)Oc1ccccc1C(=O)Oc1ccc(CCO)cc1
[4]
  pIC50: 7.52
[3]
  logP: 2
Rattus norvegicus [5]
  Activity: 58%
Rattus norvegicus [6]
  UI: 2.6 mm

## COc1ccc2c(c1)c(CC(=O)Oc1ccc(CCO)cc1)c(C)n2C(=O)c1ccc(Cl)cc1
Rattus norvegicus [7]
  Activity: 61.3%
[4]
  pIC50: < 4.00
Rattus norvegicus [8]
  UI: 9.6 mm

## CC(=O)Oc1ccccc1C(=O)O [ASPIRIN]
Rattus norvegicus [1]
  ED50: 700 µmol/kg
[3]
  logP: 1.2
Rattus norvegicus [5]
  Activity: 50%
Rattus norvegicus [6]
  UI: 57.4 mm

## CC(C)Cc1ccc(C(C)C(=O)Oc2ccc(CCO)cc2)cc1 (stereo not given)
Rattus norvegicus [2]
  Activity: 63%
[4]
  pIC50: 5.19
[3]
  logP: 4.6
Rattus norvegicus [6]
  UI: 3.5 mm

## COc1ccc2c(c1)c(CC(=O)O)c(C)n2C(=O)c1ccc(Cl)cc1 [INDOMETHACIN]
Rattus norvegicus [7]
  Activity: 38.3%
Rattus norvegicus [8]
  UI: 34.4 mm
